ChEMBL document CHEMBL1154567, “New lanostanoids of Ganoderma tsugae” (2000)
Converted amounts (≈) assume the structure as drawn. Numbered stars: 1 amine (or outer) side, 2 acyl side, 3 side chain; on linkers, the order of the positions; unused ones are H or OH. Bridge positions count the residues as written; N and C are the ends. Square brackets hold non-standard residues; d marks the D form. Peptide text beside a SMILES is read from it. I, II: the chains in the order shown. Actinocin(1to9) = Cc1c2oc3c(C)ccc(C(=O)[*:2])c3nc-2c(C(=O)[*:1])c(N)c1=O; NMeV = CN[C@H](C(=O)O)C(C)C; Sar = CNCC(=O)O

Legend:
Assay type in all cases: functional
[1] = Cytotoxicity against human PLC/PRF/5 cells after 6 days by MTT assay; details: PLC-PRF-5, 144 h, read-out: ED50 (the source's name)
Method in brief: (§1)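 Human lines (hepatoma PLC/PRF/5, T24, cervical carcinoma HT-3 and SiHa) were kept in DMEM with 10% FBS, 2 mM L-glutamine and penicillin/streptomycin, plus 10 mM HEPES pH 7.3, at 37 °C in CO2. Cells at 1-3 × 10³/100 µL had 6 h to attach, then fresh medium with graded drug concentrations was added for 6 days. Survival was read by 4 h MTT (1 mg/mL in PBS, 10 µL) at 37 °C, with DMSO solubilization.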

T-24 = experiment: Cytotoxicity against human T24 cells after 6 days by MTT assay; details: T-24, 144 h, read-out: ED50 (the source's name); method in brief: as §1
HT-3 = experiment: Cytotoxicity against human HT3 cells after 6 days by MTT assay; details: HT-3, 144 h, read-out: ED50 (the source's name); method in brief: as §1
SiHa = experiment: Cytotoxicity against human SiHa cells after 6 days by MTT assay; details: 144 h, read-out: ED50 (the source's name); method in brief: as §1
Ca-Ski = experiment: Cytotoxicity against human CaSKi cells after 6 days by MTT assay; details: 144 h, read-out: ED50 (the source's name)
Method in brief: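 CaSki (human cervical carcinoma) kept in DMEM with 10% FBS, 2 mM L-glutamine and penicillin/streptomycin. For the assay, 1-3 × 10³ cells/100 µL were seeded and left 6 h to attach. Medium was then replaced with fresh medium holding a range of drug concentrations, plus 10 mM HEPES pH 7.3, at 37 °C in CO₂. After 6 days, MTT (1 mg/mL in PBS) was added for 4 h. Formazan was dissolved in DMSO.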

[2] = Cytotoxicity against mouse 212 cells after 6 days by MTT assay; details: 144 h, read-out: ED50 (the source's name)
Method in brief: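 The 212 line is an inducible Ha-ras-transformed NIH/3T3 line. It was grown in alpha MEM with 10% calf serum and antibiotics, plus 10 mM HEPES pH 7.3, at 37 °C in CO2. Cells were seeded at 1-3 × 10³/100 µL and allowed 6 h to attach. Medium was then swapped for fresh medium carrying various drug concentrations for 6 days. MTT (10 µL of 1 mg/mL) was added for 4 h at 37 °C, and formazan was dissolved in DMSO.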

Row | Compound | EC50 [1] | EC50 (T-24) | EC50 (HT-3) | EC50 (SiHa) | EC50 (Ca-Ski) | EC50 [2]
1 | CC(C)=CCC[C@@H](C(=O)O)[C@H]1CC[C@@]2(C)C3=C(CC[C@]12C)[C@@]1(C)CCC(=O)C(C)(C)[C@@H]1CC3 | 12.1 µg/mL (≈ 26.6 µM) | 8.2 µg/mL (≈ 18 µM) | 6.9 µg/mL (≈ 15.2 µM) | 5.1 µg/mL (≈ 11.2 µM) | 7.2 µg/mL (≈ 15.8 µM) | 
2 | CC(=O)O[C@H]1CC[C@]2(C)C3=C(CC[C@H]2C1(C)C)[C@]1(C)CC[C@H]([C@@H](CCC=C(C)C)C(=O)O)[C@@]1(C)CC3 [ACETYL TRAMETENOLIC ACID] | 9.2 µg/mL (≈ 18.4 µM) | 5.8 µg/mL (≈ 11.6 µM) |  |  | 3.9 µg/mL (≈ 7.82 µM) | 
3 | Cc1c2oc3c(C)ccc(C(=O)N[C@@H]4C(=O)N[C@H](C(C)C)C(=O)N5CCC[C@H]5C(=O)N(C)CC(=O)N(C)[C@@H](C(C)C)C(=O)O[C@@H]4C)c3nc-2c(C(=O)N[C@@H]2C(=O)N[C@H](C(C)C)C(=O)N3CCC[C@H]3C(=O)N(C)CC(=O)N(C)[C@@H](C(C)C)C(=O)O[C@@H]2C)c(N)c1=O [DACTINOMYCIN] (I: T[dV]P[Sar][NMeV] / II: T[dV]P[Sar][NMeV]; ester I:1-I:C, II:1-II:C; linker I:N-II:N via Actinocin(1to9)) | 0.0014 µg/mL (≈ 0.00112 µM) | 0.0015 µg/mL (≈ 0.00119 µM) |  |  | 0.0019 µg/mL (≈ 0.00151 µM) | 
4 | CC(C)=CCC[C@@H](C(=O)O)[C@H]1CC[C@@]2(C)C3=C(CC[C@]12C)[C@@]1(C)CC[C@H](O)C(C)(C)[C@@H]1CC3 [TRAMETENOLIC ACID] |  | 4.4 µg/mL (≈ 9.63 µM) | 3.5 µg/mL (≈ 7.66 µM) | 5.5 µg/mL (≈ 12 µM) | 6.2 µg/mL (≈ 13.6 µM) | 
5 | CC(=O)O[C@@H]1CC[C@]2(C)C3=C(CC[C@H]2C1(C)C)[C@]1(C)CC[C@H]([C@@H](CCC=C(C)C)C(=O)O)[C@@]1(C)CC3 [TSUGARIC ACID A] | 6.8 µg/mL (≈ 13.6 µM) | 3.1 µg/mL (≈ 6.22 µM) |  |  |  | 
6 | C=C(C)C(C)CC[C@@H](C(=O)O)[C@H]1[C@H](O)C[C@@]2(C)C3=C(CC[C@]12C)[C@@]1(C)CC[C@H](OC(C)=O)C(C)(C)[C@@H]1CC3 (stereo not given in full) [TSUGARIC ACID B] |  |  |  |  |  | 10.3 µg/mL (≈ 19.5 µM)
7 | CC(=O)O[C@@H]1CC[C@]2(C)C3=C(CC[C@H]2C1(C)C)[C@]1(C)CC[C@H]([C@@H](CCC=C(C)C)C(=O)O[C@@H]2O[C@H](CO)[C@@H](O)[C@H](O)[C@H]2O)[C@@]1(C)CC3 [TSUGARIOSIDE A] |  | 1.73 µg/mL (≈ 2.62 µM) | 6.8 µg/mL (≈ 10.3 µM) | 8.4 µg/mL (≈ 12.7 µM) |  | 
8 | C=C(C)/C(C)=C\C[C@@H](C(=O)O[C@@H]1OC[C@@H](O)[C@H](O)[C@H]1O)[C@H]1CC[C@@]2(C)C3=C(CC[C@]12C)[C@@]1(C)CC[C@@H](OC(C)=O)C(C)(C)[C@@H]1CC3 [TSUGARIOSIDE C] | 6.5 µg/mL (≈ 10.1 µM) | 8.6 µg/mL (≈ 13.4 µM) | 7.2 µg/mL (≈ 11.2 µM) | 9.5 µg/mL (≈ 14.8 µM) |  | 
